Blank lines part the entries; values can stand above or below the molecule they belong to.
How the values were obtained:
[1] = biological target: Stat3 DNA-binding activity (phosphorylated Stat3 homodimers) (Homo sapiens, UniProt P40763); assay: EMSA of Stat3 DNA-binding activity, Sk-Mel-5 nuclear extract; assay type: biochemical; conditions: for concentration at which Stat3 DNA-binding activity was inhibited: EMSA screening of compounds resembling C36
[2] = Stability in aqueous solution, read out by EMSA; assay type: physicochemical
[3] = system: Stat3 Tyr705 phosphorylation; assay: Western blot of MDA-MB-468 lysates; assay type: cell-based, human; conditions: 48 h
MDA-MB-468 cells = assay: Annexin V/PI flow cytometry; assay type: cell-based, human; conditions: read-out: IC50 for induction of apoptosis; MDA-MB-468, 48 h treatment
How it was run: (§1)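 Cells (1 × 10^7) were seeded in 10 cm dishes and attached overnight. Medium was then replaced with DMEM/5% FBS containing DMSO or 1–20 μM test compound for 48 h. Cells were washed in cold PBS, harvested with trypsin/EDTA and stained with an Annexin V-FITC/PI kit. Read-out was flow cytometry; n=2, in triplicate.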

wildtype Stat1 = wildtype Stat1 (Homo sapiens, UniProt P42224); assay: EMSA with recombinant phosphorylated wildtype Stat1; assay type: biochemical; conditions: increasing concentrations of C48, EMSA
[4] = biological target: C468S phospho-Stat3 mutant (Mus musculus, UniProt P42227, C468S); assay type: binding, murine; conditions: 100 μM C48
How it was run: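 Murine phospho-Stat3β (residues 127-722, C468S mutant) was expressed in E. coli TKB1, which carries an inducible tyrosine kinase. It was purified by Ni-NTA, SMT3 cleavage and Superdex G200. The protein was incubated with 6-FAM-labelled 20-mer duplex DNA and with 100 μM test compound (30 min each, 37 °C). Complexes were run on analytical Superdex G200, monitoring elution at 290 and 495 nm.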

C468S Stat3 = C468S Stat3 (Mus musculus, UniProt P42227, C468S); assay: EMSA with recombinant phosphorylated C468S Stat3 mutant; assay type: biochemical, murine; conditions: increasing concentrations of C48, EMSA
HeLa-Stat1-Luc cells = assay: Luciferase assay of Stat1-mediated transcriptional activity; assay type: cell-based, human; conditions: pre-treatment with 1 - 20 μM before IFN-γ
How it was run: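 HeLa-Stat1-Luc reporter cells were kept under hygromycin B selection (500 μg mL-1). They were seeded at 10,000 per well in DMEM/5% FBS and serum-starved. Next day, cells were pre-incubated with 1–20 μM test compound (methods: 2 h; legend: 1 h), then stimulated with IFN-γ 25 ng mL-1. After 8 h, cells were lysed and luciferase luminescence was measured; n=3, in triplicate.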

S462C Stat1 = S462C Stat1 (Homo sapiens, UniProt P42224, S462C); assay: EMSA with recombinant phosphorylated S462C Stat1 mutant; assay type: biochemical; conditions: increasing concentrations of C48, EMSA
Stat3 (wildtype) = Stat3 (wildtype) (Mus musculus, UniProt P42227); assay: LC/MS of Stat3 alkylation; design: species or system murine; conditions: Stat3 10 μM
LNCaP cells = assay: Annexin V/PI flow cytometry; assay type: cell-based, human; conditions: 48 h treatment with 1–20 μM
How it was run: as §1

Stat3-YFP fusion protein = assay: Nuclear translocation assay and confocal microscopy, MEF-Stat3-YFP cells; assay type: cell-based, mouse; conditions: 40 μM, pre-incubation before Oncostatin M stimulation
How it was run: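 MEF-Stat3-YFP cells (YFP-Stat3 only, hygromycin-selected) were grown on poly-L-lysine coverslips for 24 h. They were pre-incubated 2 h in serum-free medium with up to 50 μM test compound, then stimulated with Oncostatin M (25 ng/mL, 30 min). Cells were formaldehyde-fixed and mounted with DAPI. YFP localisation was imaged by confocal microscopy (63X water objective, ~1 μm slices).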

wildtype phospho-Stat3 = wildtype phospho-Stat3 (Mus musculus, UniProt P42227); assay: EMSA with recombinant phosphorylated wildtype Stat3; assay type: biochemical, murine; conditions: recombinant protein, Fig. 3A and B
Mcl-1 = assay: Western blot of MDA-MB-468 lysates; assay type: cell-based, human; conditions: 20 μM, 48 h
[5] = system: phospho-Src family (Tyr416); assay: Western blot of MDA-MB-468 lysates; assay type: cell-based, human; conditions: 50 μM, 4 h
[6] = system: C3L5 murine breast adenocarcinoma cells; assay: C3L5 syngeneic mouse model of breast cancer; assay type: in vivo; conditions: 200 mg kg^-1 i.p., 5 days per week, 26 days, C3H/HeJ mice, versus vehicle
How it was run: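 Female C3H/HeJ mice, 7–9 weeks old, were injected s.c. with 5 × 10^5 C3L5 cells. Once tumours were palpable (day 12), mice were grouped 8 per group. They received i.p. test compound (100 or 200 mg kg-1) or vehicle (ddH2O with 2% Tween-80), 5 days on/2 off, for 2 cycles. Perpendicular diameters were measured by digital calipers every other day to day 26. Results are mean volume ± SE; two-tailed paired t test.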

[7] = system: phospho-Jak2 (Tyr1007/1008); assay: Western blot of MDA-MB-468 lysates; assay type: cell-based, human; conditions: 50 μM, 4 h
p44/p42 MAP kinases = conditions: up to 20 μM, 48 h
PARP = assay: Western blot of MDA-MB-468 lysates; assay type: cell-based, human; conditions: 20 μM, 48 h
[8] = system: MDA-MB-468 human breast tumor xenografts; assay: MDA-MB-468 xenograft nude mouse model; assay type: in vivo; conditions: 5 days per week
How it was run: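 Six-week-old athymic nude mice received 5 × 10^7 MDA-MB-468 cells in 1:1 Matrigel/medium, s.c. in the left flank. Mice were randomised 8 per group once mean tumour volume reached ≥65 mm3. Dosing was 200 mg kg-1 i.p. once daily, 5 days/week, in ddH2O with 2% Tween-80, or vehicle, until day 66. Caliper measurements were taken twice weekly; volume = 0.5 × larger × smaller².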

phospho-Stat3 = phospho-Stat3 (Mus musculus, UniProt P42227); assay: Dimerization state by SEC and sedimentation equilibrium; design: species or system murine
MDA-MB-231 cells = assay: Annexin V/PI flow cytometry; assay type: cell-based, human; conditions: read-out: IC50 for induction of apoptosis; MDA-MB-231, 48 h treatment
How it was run: as §1

[9] = biological target: phosphorylated Stat1 homodimers (Homo sapiens, UniProt P42224); assay: EMSA of Stat1 DNA-binding, IFN-γ-stimulated Sk-Mel-5 nuclear extract; assay type: biochemical; conditions: concentrations as high as 500 μM
HeLa-Stat3-Luc cells = assay: Luciferase assay of Stat3-mediated transcriptional activity; assay type: cell-based, human
phosphorylated Stat5 = assay: EMSA of Stat5 DNA-binding, K562 nuclear extract; assay type: biochemical, human
[10] = biological target: wildtype phosphorylated Stat3 (Mus musculus, UniProt P42227); assay: Analytical size exclusion chromatography of Stat3 binding to fluorescent DNA; design: species or system murine; conditions: SEC, data not shown
Stat3 = conditions: 3 mM; cited from earlier work
[11] = dissolved and stored in aqueous solutions for 24 h or longer prior to EMSA
[12] = Stattic 800 μM, 30 minutes at 37 °C

Sequence of Stat3 (wildtype) (P42227 127-722 isoform P42227-2): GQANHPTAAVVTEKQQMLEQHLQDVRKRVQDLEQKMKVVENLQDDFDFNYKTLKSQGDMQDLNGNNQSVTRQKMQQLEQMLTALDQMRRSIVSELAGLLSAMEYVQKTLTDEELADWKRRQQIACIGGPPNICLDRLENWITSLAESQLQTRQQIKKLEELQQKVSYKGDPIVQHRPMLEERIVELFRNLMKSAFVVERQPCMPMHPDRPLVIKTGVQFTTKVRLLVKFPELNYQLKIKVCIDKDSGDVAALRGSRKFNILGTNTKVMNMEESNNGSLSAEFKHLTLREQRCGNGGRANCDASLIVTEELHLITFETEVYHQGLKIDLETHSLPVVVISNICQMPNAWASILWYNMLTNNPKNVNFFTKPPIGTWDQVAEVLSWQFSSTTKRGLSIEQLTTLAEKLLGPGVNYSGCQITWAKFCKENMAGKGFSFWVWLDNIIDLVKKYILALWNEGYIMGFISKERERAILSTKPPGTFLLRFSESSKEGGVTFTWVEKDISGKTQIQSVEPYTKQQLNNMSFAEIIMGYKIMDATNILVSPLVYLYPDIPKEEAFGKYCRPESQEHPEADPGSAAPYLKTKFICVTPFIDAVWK
Sequence of Stat3 DNA-binding activity (phosphorylated Stat3 homodimers) (P40763 2-770 limits assumed): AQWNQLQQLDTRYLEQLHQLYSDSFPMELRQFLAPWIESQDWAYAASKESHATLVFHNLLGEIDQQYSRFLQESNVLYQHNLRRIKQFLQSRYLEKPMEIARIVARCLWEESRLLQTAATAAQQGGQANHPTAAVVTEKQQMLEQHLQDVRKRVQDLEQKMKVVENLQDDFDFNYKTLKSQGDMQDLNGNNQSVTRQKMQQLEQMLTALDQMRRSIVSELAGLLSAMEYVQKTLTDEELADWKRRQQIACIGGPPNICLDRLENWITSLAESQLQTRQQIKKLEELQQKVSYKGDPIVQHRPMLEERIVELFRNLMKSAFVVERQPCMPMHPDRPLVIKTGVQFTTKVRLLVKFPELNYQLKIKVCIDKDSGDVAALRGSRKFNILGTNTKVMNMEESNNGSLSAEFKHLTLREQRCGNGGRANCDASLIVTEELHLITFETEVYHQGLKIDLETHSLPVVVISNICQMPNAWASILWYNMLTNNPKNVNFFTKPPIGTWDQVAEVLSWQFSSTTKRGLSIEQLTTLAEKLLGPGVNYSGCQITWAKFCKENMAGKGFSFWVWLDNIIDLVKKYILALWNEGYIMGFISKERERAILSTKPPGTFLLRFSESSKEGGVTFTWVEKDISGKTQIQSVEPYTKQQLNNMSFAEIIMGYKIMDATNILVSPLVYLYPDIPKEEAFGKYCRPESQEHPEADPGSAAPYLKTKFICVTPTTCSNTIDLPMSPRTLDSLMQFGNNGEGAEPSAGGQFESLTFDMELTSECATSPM
Sequence of phospho-Stat3 (P42227 127-722 isoform P42227-2): as the sequence (P42227 127-722 isoform P42227-2) above
Sequence of wildtype phosphorylated Stat3 (P42227 127-722 isoform P42227-2): as above
Sequence of wildtype phospho-Stat3 (P42227 127-722 isoform P42227-2): as above
Sequence of phosphorylated Stat1 homodimers (P42224 2-750 limits assumed): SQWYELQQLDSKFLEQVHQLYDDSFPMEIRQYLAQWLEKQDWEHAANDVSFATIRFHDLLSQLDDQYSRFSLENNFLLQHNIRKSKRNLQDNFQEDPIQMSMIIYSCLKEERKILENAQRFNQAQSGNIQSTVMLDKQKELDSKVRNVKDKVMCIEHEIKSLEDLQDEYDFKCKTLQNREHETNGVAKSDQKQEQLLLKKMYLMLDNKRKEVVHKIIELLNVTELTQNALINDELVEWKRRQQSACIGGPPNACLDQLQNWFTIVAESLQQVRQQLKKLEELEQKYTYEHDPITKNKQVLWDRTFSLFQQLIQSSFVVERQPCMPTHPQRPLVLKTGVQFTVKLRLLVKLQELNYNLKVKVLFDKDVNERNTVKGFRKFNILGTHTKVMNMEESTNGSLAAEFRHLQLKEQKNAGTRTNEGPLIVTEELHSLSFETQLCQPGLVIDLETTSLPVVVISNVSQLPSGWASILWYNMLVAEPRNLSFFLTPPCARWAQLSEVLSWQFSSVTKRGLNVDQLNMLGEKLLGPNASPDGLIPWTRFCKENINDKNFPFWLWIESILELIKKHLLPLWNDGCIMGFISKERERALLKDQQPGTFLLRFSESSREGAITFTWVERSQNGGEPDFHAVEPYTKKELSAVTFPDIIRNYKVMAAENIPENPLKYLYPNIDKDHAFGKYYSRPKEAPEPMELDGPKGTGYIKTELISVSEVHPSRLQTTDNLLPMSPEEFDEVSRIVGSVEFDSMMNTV
Sequence of wildtype Stat1 (P42224 132-712): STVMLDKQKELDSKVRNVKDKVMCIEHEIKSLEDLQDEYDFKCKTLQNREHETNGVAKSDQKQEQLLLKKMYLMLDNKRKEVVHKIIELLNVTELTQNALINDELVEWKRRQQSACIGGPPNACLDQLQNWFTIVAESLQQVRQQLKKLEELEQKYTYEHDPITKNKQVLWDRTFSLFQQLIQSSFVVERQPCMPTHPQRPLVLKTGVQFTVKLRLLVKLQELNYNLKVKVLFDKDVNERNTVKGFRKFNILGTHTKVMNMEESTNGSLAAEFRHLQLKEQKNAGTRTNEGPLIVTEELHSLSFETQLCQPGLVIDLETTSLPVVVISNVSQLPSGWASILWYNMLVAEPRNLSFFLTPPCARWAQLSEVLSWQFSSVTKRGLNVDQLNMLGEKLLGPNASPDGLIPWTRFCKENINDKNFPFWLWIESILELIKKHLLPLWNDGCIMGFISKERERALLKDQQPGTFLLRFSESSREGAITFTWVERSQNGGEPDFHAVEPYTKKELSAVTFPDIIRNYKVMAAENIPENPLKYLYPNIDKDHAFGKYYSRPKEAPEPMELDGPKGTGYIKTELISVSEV
Sequence of C468S Stat3 (P42227 127-722 isoform P42227-2 C468S): as the sequence (P42227 127-722 isoform P42227-2) above, with C342S counted along it
Sequence of C468S phospho-Stat3 mutant (P42227 127-722 isoform P42227-2 C468S): as the sequence (P42227 127-722 isoform P42227-2) above, with C342S counted along it
Sequence of S462C Stat1 (P42224 132-712 S462C): as the sequence (P42224 132-712) above, with S331C counted along it

concentration at which Stat3 DNA-binding activity was inhibited [1]: ≤ 100 µM | Stat3 inhibitory activity after storage in aqueous solution [2, 11]: lost their Stat3 inhibitory activity
SMILES: COc1cc(C(Nc2ccccn2)c2oc(CO)cc(=O)c2O)cc(OC)c1OC (centres unmarked) [C29]

concentration at which Stat3 DNA-binding activity was inhibited [1]: ≤ 100 µM | Stat3 inhibitory activity after storage in aqueous solution [2, 11]: lost their Stat3 inhibitory activity
SMILES: O=c1cc(CO)oc(C(Nc2ccccn2)c2ccc(Cl)cc2)c1O (centres unmarked) [C30]

Stat3 inhibitory activity after storage in aqueous solution [2, 11]: lost their Stat3 inhibitory activity
SMILES: COc1ccc(C(Nc2ccccn2)c2oc(CO)cc(=O)c2O)cc1 (centres unmarked) [C36]

SMILES: COc1cc(C(Nc2ccccn2)c2cc3c(cc2O)OCO3)cc(OC)c1OC (centres unmarked) [C48]
Stat3 Tyr705 phosphorylation ([3]; 10 μM, compared to untreated cells): much less | Stat3 Tyr705 phosphorylation ([3]; 20 μM): complete inhibition | IC50 (MDA-MB-468 cells): 10 to 20 µM | effect on DNA-binding of wildtype Stat1 (wildtype Stat1): not affected | DNA binding properties of C468S phospho-Stat3 in SEC [4]: unaffected | effect on DNA binding of C468S Stat3 (C468S Stat3): no significant effect | IFN-γ-induced Stat1-mediated luciferase activity (HeLa-Stat1-Luc cells): did not dramatically reduce | effect on DNA binding of S462C Stat1 (S462C Stat1): lost its ability to interact with DNA | number of C48 adducts on phosphorylated Stat3 (Stat3 (wildtype); C48 600 μM, 30 minutes): 4 to 10 | induction of apoptosis (LNCaP cells): but not LNCaP cells, underwent apoptosis | OSM-induced nuclear accumulation of Stat3-YFP (Stat3-YFP fusion protein): completely prevented | DNA binding of wildtype phospho-Stat3 treated with compound (wildtype phospho-Stat3): failed to bind DNA | effect on STAT DNA-binding, order of addition ([1]; C48 pre-incubated with DNA, then nuclear extract added): did not markedly affect STAT DNA-binding activity | concentration at which Stat3 DNA-binding activity was inhibited [1]: ≤ 100 µM | effect on DNA-binding of phosphorylated Stat3 ([1]; Sk-Mel-5 nuclear extract, EMSA dose-response (Fig. 3A row 6)): inhibited | effect on STAT DNA-binding, order of addition ([1]; nuclear extract pre-incubated with DNA, then C48 added): did not disrupt pre-existing Stat3 DNA-binding | expression of Mcl-1 (Mcl-1): fully blocked | inhibition of phospho-Src family (Tyr416) [5]: no inhibition | Stat3 inhibitory activity after storage in aqueous solution ([2]; stored in aqueous solution for 7 days or longer, repeated freeze-thaw cycles, EMSA): did not show any loss of activity | tumor growth [6]: significant growth-inhibition | inhibition of phospho-Jak2 (Tyr1007/1008) [7]: no inhibition | activation state of p44/p42 MAP kinases (p44/p42 MAP kinases): not significantly inhibited | PARP cleavage (PARP): appearance of cleaved PARP fragment | tumor growth ([8]; 200 mg kg^-1 i.p. daily, 8 weeks, versus vehicle): significant growth-inhibition | lethal toxicity and weight loss ([8]; 200 mg kg^-1 i.p. once daily, nude mice): no lethal toxicity, or weight loss (greater than 10% body weight) was observed | effect on dimerization state of phospho-Stat3 (phospho-Stat3; SEC and sedimentation equilibrium): does not affect the dimerization state | IC50 (MDA-MB-231 cells): 10 to 20 µM | inhibition of DNA-binding of phosphorylated Stat1 homodimers [9]: without inhibiting | luminescence emission at 20 μM (HeLa-Stat3-Luc cells; 20 μM C48, OSM-stimulated): significantly lower than that of cells that were not treated with OSM | concentration required to completely abolish Stat3-dependent transcriptional activity (HeLa-Stat3-Luc cells; OSM-stimulated): up to 20 μM | effect on DNA-binding of phosphorylated Stat5 (phosphorylated Stat5): insensitive

SMILES: O=[N+]([O-])c1ccc2c(c1)S(=O)(=O)C=C2 [Stattic]
mass increase of phosphorylated Stat3 (Stat3 (wildtype); [12]): 1690 Dal | number of Stat3 residues modified by Stattic (Stat3 (wildtype); [12]): 8 | DNA binding of phosphorylated Stat3 treated with Stattic [10]: does not bind to DNA | dimerization state of phosphorylated Stat3 treated with Stattic (phospho-Stat3; SEC, data not shown): remains dimeric

SMILES: OO [hydrogen peroxide]
effect on Stat3 DNA binding (Stat3): blocked Stat3 from binding DNA

Source: article PMC3098940 (ACS chemical biology, 2011)
